This note sets out measurements from ChEMBL document CHEMBL4390637, “Design, synthesis and biological evaluation of novel inhibitors against cyanobacterial pyruvate dehydrogenase multienzyme complex E1” (Bioorg Med Chem, 2019).

One test is filed under the species Sus scrofa. Briefly: Inhibition of porcine PDHc-E1 at 100 uM using MTT and phenazine methosulfate incubated for 3 mins relative to untreated control.
Conditions: not given
Put shortly: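 Porcine PDHc E1 activity followed by MTT reduction at 566 nm. Mix: 1.0 mM MgCl2, 0.2 mM ThDP, 0.5 mM MTT, 6.5 mM PMS, 50 mM K3PO4 pH 7.0, 0.75 mg/mL enzyme, compound at 100 μM final; 3 min at 37 °C, then 2 mM sodium pyruvate added to start; percent inhibition reported.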
On to `Cc1ncc(Cn2cc(COC(=O)c3ccccc3Cl)nn2)c(N)n1`, for which the inhibition (in general, the percentage by which the read-out fell short of the control) turned out to be 7.31%.
On the same count and under the same terms, with `Cc1ncc(Cn2cc(COC(=O)c3ccccc3)nn2)c(N)n1` the figure was 15.9%; with `Cc1ncc(Cn2nnc(COC(=O)c3ccccc3)c2I)c(N)n1`, 21%; with `Cc1ncc(Cn2cc(COC(=O)c3ccc(F)cc3)nn2)c(N)n1`, 17.8%.
In the case of `Cc1ncc(Cn2cc(COC(=O)c3ccc([N+](=O)[O-])cc3)nn2)c(N)n1`, the inhibition turned out to be 13.5%.
On the same count and under the same terms, with `Cc1ncc(Cn2nnc(COC(=O)c3ccc([N+](=O)[O-])cc3)c2I)c(N)n1` the figure was 10.4%.
The same measure, in the same setting: with `Cc1ncc(Cn2cc(COC(=O)c3cccc(Cl)c3)nn2)c(N)n1` the figure was 9.62%; with `Cc1ncc(Cn2nnc(COC(=O)c3cccc(Cl)c3)c2I)c(N)n1`, 5.13%; with `Cc1ncc(Cn2nnc(COC(=O)c3ccccc3Cl)c2I)c(N)n1`, 9.5%.
Molecule `Cc1ncc(Cn2nnc(COC(=O)c3ccc(F)cc3)c2I)c(N)n1` registered an inhibition of 15.3%.

The subject of a further test is Synechocystis sp. PCC 6803. Briefly: Inhibition of Synechocystis sp. PCC6803 PDHC-E1 expressed in Escherichia coli BL-21 (DE3) at 100 uM using 6-DCIP and pyruvate incubated for 5 mins relative to untreated control.
Conditions: not given
The procedure, abridged:
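His-tagged Cy-PDHc E1 co-expressed with GroEL/GroES in E. coli BL-21 (DE3), Ni-NTA purified. Mix: 50 mM K3PO4 pH 7.2, 0.375 mM DCIP, 0.1 mg/ml enzyme, 200 µM ThDP, compound 100 μM; preincubated 5 min at 37 °C, reaction started with saturating pyruvate; percent inhibition reported.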
For `Cc1ncc(Cn2cc(COC(=O)c3ccccc3Cl)nn2)c(N)n1`, the inhibition was 97.8%.
The same measure, in the same setting: as for `Cc1ccc(C(=O)OCc2nnn(Cc3cnc(C)nc3N)c2I)cc1`, the figure is 97.1%.
In turn, `Cc1ncc(Cn2cc(COC(=O)c3ccccc3)nn2)c(N)n1` showed an inhibition of 95.5%.
On the same count and under the same terms, as for `Cc1ncc(Cn2nnc(COC(=O)c3ccccc3)c2I)c(N)n1`, the figure is 96.5%; as for `Cc1ncc(Cn2cc(COC(=O)c3ccc(F)cc3)nn2)c(N)n1`, 99.5%.
For the molecule `Cc1ccc(C(=O)OCc2cn(Cc3cnc(C)nc3N)nn2)cc1`, the inhibition is 95.3%.
Same read-out and setting: with `Cc1ncc(Cn2cc(COc3ccccc3)nn2)c(N)n1` the figure was 19%; with `Cc1ncc(Cn2cc(COC(=O)c3ccc([N+](=O)[O-])cc3)nn2)c(N)n1`, 95.7%; with `Cc1ncc(Cn2nnc(COC(=O)c3ccc([N+](=O)[O-])cc3)c2I)c(N)n1`, 99.2%.
On the same count and under the same terms, with `Cc1ncc(Cn2cc(COC(=O)c3cccc(Cl)c3)nn2)c(N)n1` the figure was 93.2%; with `Cc1ncc(Cn2cc(COc3ccc([N+](=O)[O-])cc3)nn2)c(N)n1`, 8.64%; with `Cc1ncc(Cn2nnc(COC(=O)c3ccc(Cl)cc3)c2I)c(N)n1`, 95.6%.
For the molecule `Cc1ncc(Cn2cc(COc3ccc(Cl)cc3)nn2)c(N)n1`, the inhibition was 29.6%.
`Cc1ncc(Cn2cc(COC(=O)c3ccc(Cl)cc3)nn2)c(N)n1` yielded an inhibition of 94.2%.
For `Cc1ncc(Cn2cc(COc3ccc(F)cc3)nn2)c(N)n1`, the inhibition was 16.2%.
`Cc1ncc(Cn2nnc(COC(=O)c3cccc(Cl)c3)c2I)c(N)n1` returned an inhibition of 98.7%.
For the molecule `Cc1ncc(Cn2nnc(COC(=O)c3ccccc3Cl)c2I)c(N)n1`, the inhibition was found to be 98.9%.
For `Cc1ncc(Cn2nnc(COC(=O)c3ccc(F)cc3)c2I)c(N)n1`, the inhibition is 95.4%.

System in the next test: not listed separately
Briefly: Inhibition of Synechocystis sp. PCC6803 PDHC-E1 expressed in Escherichia coli BL-21 (DE3) using 6-DCIP and pyruvate incubated for 5 mins.
Conditions: not given
On the set-up: species or system Synechocystis sp. PCC 6803. The procedure, abridged:
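Recombinant Cy-PDHc E1 (E. coli BL-21 (DE3) with GroEL/GroES chaperones, Ni-NTA purified) assayed by DCIP reduction in 50 mM K3PO4 pH 7.2, 0.375 mM DCIP, 0.1 mg/ml enzyme, 200 µM ThDP plus inhibitor, 5 min at 37 °C before saturating pyruvate; IC50 values as means ± SD, n = 3.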
Regarding `Cc1ncc(Cn2cc(COC(=O)c3ccccc3Cl)nn2)c(N)n1`, the IC50 (as a rule, the concentration that gives 50% inhibition) amounted to 3.37 µM. This counts as single-digit micromolar.
With `Cc1ccc(C(=O)OCc2nnn(Cc3cnc(C)nc3N)c2I)cc1`, the IC50 was 1.88 µM.
`Cc1ncc(Cn2cc(COC(=O)c3ccccc3)nn2)c(N)n1` came in with a half-maximal inhibitory concentration (IC50) of 3.58 µM.
With `Cc1ncc(Cn2nnc(COC(=O)c3ccccc3)c2I)c(N)n1`, the IC50 was determined as 1.94 µM.
With `Cc1ncc(Cn2cc(COC(=O)c3ccc(F)cc3)nn2)c(N)n1`, it took 3.88 µM to reach half-maximal inhibition (IC50).
Still for that read-out and setting: as for `Cc1ccc(C(=O)OCc2cn(Cc3cnc(C)nc3N)nn2)cc1`, the figure is 4.48 µM.
With `Cc1ncc(Cn2cc(COc3ccccc3)nn2)c(N)n1`, the IC50 is greater than 100 µM.
As to `Cc1ncc(Cn2cc(COC(=O)c3ccc([N+](=O)[O-])cc3)nn2)c(N)n1`, the IC50 was determined as 3.57 µM. In other words, the single-digit micromolar range.
In turn, `Cc1ncc(Cn2nnc(COC(=O)c3ccc([N+](=O)[O-])cc3)c2I)c(N)n1` showed an IC50 of 1.69 µM.
`Cc1ncc(Cn2cc(COC(=O)c3cccc(Cl)c3)nn2)c(N)n1` returned a half-inhibitory concentration (IC50) of 3.73 µM.
`Cc1ncc(Cn2cc(COc3ccc([N+](=O)[O-])cc3)nn2)c(N)n1` registered a 50% inhibitory concentration (IC50) greater than 100 µM.
With `Cc1ncc(Cn2nnc(COC(=O)c3ccc(Cl)cc3)c2I)c(N)n1`, the IC50 turned out to be 2.35 µM.
In turn, `Cc1ncc(Cn2cc(COc3ccc(Cl)cc3)nn2)c(N)n1` showed a half-inhibitory concentration (IC50) greater than 100 µM.
Take `Cc1ncc(Cn2cc(COC(=O)c3ccc(Cl)cc3)nn2)c(N)n1`: inhibition was half-maximal at 3.55 µM (IC50). This counts as single-digit micromolar.
In turn, `Cc1ncc(Cn2cc(COc3ccc(F)cc3)nn2)c(N)n1` had an IC50 greater than 100 µM.
`Cc1ncc(Cn2nnc(COC(=O)c3cccc(Cl)c3)c2I)c(N)n1` gave an IC50 of 1.79 µM. This lies in the single-digit micromolar range.
`Cc1ncc(Cn2nnc(COC(=O)c3ccccc3Cl)c2I)c(N)n1` had a half-maximal inhibitory concentration (IC50) of 1.48 µM.
With `Cc1ncc(Cn2nnc(COC(=O)c3ccc(F)cc3)c2I)c(N)n1`, 1.61 µM corresponded to half-maximal inhibition (IC50).

In another test the test system is Synechocystis sp. PCC 6803. Briefly: Growth inhibition of Synechocystis sp. PCC6803 incubated for 7 days. In kind it is functional, organism-based.
Conditions: not given
As for CUPRIC SULFATE, the EC50 (as a rule, the concentration needed to bring the measured effect to its halfway point) came out at 1470 nM. This counts as single-digit micromolar.

The same test, now with this note: Synechocystis sp. PCC 6803, 168 h.
Turning to `Cc1ncc(Cn2cc(COC(=O)c3ccccc3Cl)nn2)c(N)n1`, it took 2440 nM to reach a half-maximal effect (EC50). That is a single-digit micromolar value.
On the same count and under the same terms, with `Cc1ccc(C(=O)OCc2nnn(Cc3cnc(C)nc3N)c2I)cc1` the figure was 1140 nM.
`Cc1ncc(Cn2cc(COC(=O)c3ccccc3)nn2)c(N)n1` had an EC50 of 1660 nM.
In turn, `Cc1ncc(Cn2nnc(COC(=O)c3ccccc3)c2I)c(N)n1` displayed an EC50 of 1440 nM.
The molecule `Cc1ncc(Cn2cc(COC(=O)c3ccc(F)cc3)nn2)c(N)n1` gave an EC50 of 2110 nM.
`Cc1ccc(C(=O)OCc2cn(Cc3cnc(C)nc3N)nn2)cc1` yielded an EC50 of 1430 nM.
Still for that read-out and setting: as for `Cc1ncc(Cn2cc(COc3ccccc3)nn2)c(N)n1`, the figure is greater than 100000 nM; as for `Cc1ncc(Cn2cc(COC(=O)c3ccc([N+](=O)[O-])cc3)nn2)c(N)n1`, 1640 nM.
`Cc1ncc(Cn2nnc(COC(=O)c3ccc([N+](=O)[O-])cc3)c2I)c(N)n1` returned an EC50 of 1090 nM.
Take `Cc1ncc(Cn2cc(COC(=O)c3cccc(Cl)c3)nn2)c(N)n1`: the EC50 worked out at 1810 nM.
`Cc1ncc(Cn2cc(COc3ccc([N+](=O)[O-])cc3)nn2)c(N)n1`: the 50% effective concentration (EC50) is greater than 100000 nM.
`Cc1ncc(Cn2nnc(COC(=O)c3ccc(Cl)cc3)c2I)c(N)n1` returned an EC50 of 900 nM.
The molecule `Cc1ncc(Cn2cc(COc3ccc(Cl)cc3)nn2)c(N)n1` yielded a half-maximal effective concentration (EC50) greater than 100000 nM.
The same measure, in the same setting: as for `Cc1ncc(Cn2cc(COC(=O)c3ccc(Cl)cc3)nn2)c(N)n1`, the figure is 2250 nM; as for `Cc1ncc(Cn2cc(COc3ccc(F)cc3)nn2)c(N)n1`, greater than 100000 nM; as for `Cc1ncc(Cn2nnc(COC(=O)c3cccc(Cl)c3)c2I)c(N)n1`, 1160 nM.
Still for that read-out and setting: with `Cc1ncc(Cn2nnc(COC(=O)c3ccccc3Cl)c2I)c(N)n1` the figure was 1170 nM; with `Cc1ncc(Cn2nnc(COC(=O)c3ccc(F)cc3)c2I)c(N)n1`, 840 nM.

For a further test, the system named is Microcystis aeruginosa. Briefly: Growth inhibition of Microcystis aeruginosa FACHB905 incubated for 7 days. In kind it is functional, organism-based.
Conditions: not given
The procedure, abridged: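 Cyanobacteria grown in BG11 medium at 28 °C on a 12 h light/12 h dark cycle for 7 days to logarithmic phase. A 1% inoculum was transferred into fresh medium containing compound at different concentrations and cultured 7 days. OD680 was read, then inhibition rate and EC50 were calculated. Values are means, n = 3.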
The molecule CUPRIC SULFATE showed an EC50 of 1770 nM.

Still in this test, the particulars now being: Microcystis aeruginosa, FACHB905, 168 h.
`Cc1ncc(Cn2cc(COC(=O)c3ccccc3Cl)nn2)c(N)n1` yielded a 50% effective concentration (EC50) of 1430 nM.
As to `Cc1ccc(C(=O)OCc2nnn(Cc3cnc(C)nc3N)c2I)cc1`, it took 850 nM to reach a half-maximal effect (EC50).
Molecule `Cc1ncc(Cn2cc(COC(=O)c3ccccc3)nn2)c(N)n1` came in with an EC50 of 1170 nM.
The same measure, in the same setting: with `Cc1ncc(Cn2nnc(COC(=O)c3ccccc3)c2I)c(N)n1` the figure was 990 nM; with `Cc1ncc(Cn2cc(COC(=O)c3ccc(F)cc3)nn2)c(N)n1`, 1220 nM; with `Cc1ccc(C(=O)OCc2cn(Cc3cnc(C)nc3N)nn2)cc1`, 1200 nM.
`Cc1ncc(Cn2cc(COc3ccccc3)nn2)c(N)n1` registered a concentration for a half-maximal effect (EC50) greater than 100000 nM.
With `Cc1ncc(Cn2cc(COC(=O)c3ccc([N+](=O)[O-])cc3)nn2)c(N)n1`, the EC50 is 1330 nM.
For the molecule `Cc1ncc(Cn2nnc(COC(=O)c3ccc([N+](=O)[O-])cc3)c2I)c(N)n1`, the EC50 worked out at 950 nM. This EC50 and that of the molecule before are within 1.5-fold of each other.
Take `Cc1ncc(Cn2cc(COC(=O)c3cccc(Cl)c3)nn2)c(N)n1`: the response was half-maximal at 1290 nM (EC50).
On the same count and under the same terms, as for `Cc1ncc(Cn2cc(COc3ccc([N+](=O)[O-])cc3)nn2)c(N)n1`, the figure is greater than 100000 nM; as for `Cc1ncc(Cn2nnc(COC(=O)c3ccc(Cl)cc3)c2I)c(N)n1`, 1060 nM; as for `Cc1ncc(Cn2cc(COc3ccc(Cl)cc3)nn2)c(N)n1`, greater than 100000 nM.
As for `Cc1ncc(Cn2cc(COC(=O)c3ccc(Cl)cc3)nn2)c(N)n1`, the EC50 stood at 1110 nM.
On to `Cc1ncc(Cn2cc(COc3ccc(F)cc3)nn2)c(N)n1`, for which the EC50 is greater than 100000 nM.
`Cc1ncc(Cn2nnc(COC(=O)c3cccc(Cl)c3)c2I)c(N)n1` showed a concentration for a half-maximal effect (EC50) of 740 nM.
On to `Cc1ncc(Cn2nnc(COC(=O)c3ccccc3Cl)c2I)c(N)n1`, for which the EC50 was determined as 900 nM.
Take `Cc1ncc(Cn2nnc(COC(=O)c3ccc(F)cc3)c2I)c(N)n1`: the 50% effective concentration (EC50) was determined as 780 nM.
